Measured values pooled from the literature.
Protocols differ between the studies behind these lines.
Target: Myotonin-protein kinase (DMPK, Homo sapiens, UniProt Q09013)
Sequence (Q09013 1-629, as in one of the studies): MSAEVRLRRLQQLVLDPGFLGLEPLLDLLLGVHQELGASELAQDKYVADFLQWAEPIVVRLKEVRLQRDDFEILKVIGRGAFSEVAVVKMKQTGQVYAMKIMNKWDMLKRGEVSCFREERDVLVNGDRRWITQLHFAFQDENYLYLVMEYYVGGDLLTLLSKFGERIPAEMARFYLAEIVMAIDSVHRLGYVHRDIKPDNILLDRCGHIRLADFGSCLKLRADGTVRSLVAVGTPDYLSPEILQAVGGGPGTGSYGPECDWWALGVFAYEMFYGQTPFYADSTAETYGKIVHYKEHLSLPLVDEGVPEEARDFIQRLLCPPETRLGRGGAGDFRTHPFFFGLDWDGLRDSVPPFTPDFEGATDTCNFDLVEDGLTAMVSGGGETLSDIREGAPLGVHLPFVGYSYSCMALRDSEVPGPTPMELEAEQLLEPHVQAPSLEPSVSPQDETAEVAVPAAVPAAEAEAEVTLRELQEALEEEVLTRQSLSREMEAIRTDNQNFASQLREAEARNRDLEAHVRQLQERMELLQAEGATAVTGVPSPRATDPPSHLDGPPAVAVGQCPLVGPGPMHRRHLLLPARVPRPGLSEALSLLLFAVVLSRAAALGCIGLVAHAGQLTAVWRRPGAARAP

SMILES | observed | action | method | concentration | quantity | result
C=CC(=O)N1CCC([C@@H]2CCNc3c(C(N)=O)c(-c4ccc(Oc5ccccc5)cc4)nn32)CC1 | enzyme activity | inhibitor |  | 1 µM | inhibition | 10%
COc1ccc2oc(-c3ccc4nc(N)oc4c3)c/c(=N\c3ccccc3NC(=O)CCN)c2c1 | binding |  |  | 1 µM | remaining binding | 102%
Cc1ccc(NC(=O)c2ccnc(C(F)(F)F)c2)cc1-c1cc(OCCO)nc(N2CCOCC2)c1 | binding |  | competition with immobilised ligand | 1 µM | remaining binding | 100%
CCCCC(=O)Nc1ccc(-c2ccc3ncn(CCC)c(=O)c3c2)cn1 | binding |  | competition with immobilised ligand | 0.5 µM | remaining binding | 83%
C1=C/COCc2cc(ccc2OCCN2CCCC2)Nc2nccc(n2)-c2cccc(c2)COC/1 | binding |  |  | 0.1 µM | remaining binding | 100%
C=CC(=O)N1CCC[C@@H](n2nc(-c3ccc(Oc4ccccc4)cc3)c3c(N)ncnc32)C1 | enzyme activity | inhibitor |  | 1 µM | inhibition | 1%
COc1ccc2[nH]c3c4[nH]c5ccc(OC)cc5c4c4c(c3c2c1)C(=O)NC4=O | binding |  | competition with immobilised ligand | 1 µM | remaining binding | 56%
CC(C)S(=O)(=O)c1ccc2nccc(Nc3ccc4sc(C5CCCC5)nc4c3)c2c1 | enzyme activity | inhibitor |  | 1 µM | activity vs control | 80%
